Format in all cases: functional, tissue-based
Test [1] deals with T1, Histamine H1 receptor (Cavia porcellus, UniProt P31389). The experiment in a line: Antagonist activity at histamine H1 receptor in guinea pig ileum assessed as inhibition of histamine-induced contractions at 0.5 mg/ml. A digest of the protocol: (§1)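 Isolated ileum from male guinea pigs (250–400 g), killed by a blow to the skull and cervical dislocation. Segments 2–3 cm long were tied to an aerating tube and an isotonic transducer. Cumulative histamine diphosphate was added every 2 min, from the threshold concentration up to the maximal response. Contraction height was expressed as % of the maximum with saline. EC50 and Emax were compared with saline (Student's t-test, n = 5 strips, mean ± SEM).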

Test [2] deals with T1, Histamine H1 receptor. The experiment in a line: Antagonist activity at histamine H1 receptor in guinea pig ileum assessed as inhibition of histamine-induced contractions at 1.0 mg/ml. A digest of the protocol:
as §1

The target in test [3] is T1, Histamine H1 receptor. The test can be described thus: Antagonist activity at histamine H1 receptor in guinea pig ileum assessed as inhibition of histamine-induced contractions at 0.1 mg/ml. A digest of the protocol: as §1
Test [4] addresses Histamine H1 receptor (Cavia porcellus) (UniProt P31389). The experiment in a line: Antagonist activity at histamine H1 receptor in guinea pig ileum assessed as inhibition of histamine-induced contractions at 0.5 mg/ml relative to control. A digest of the protocol:
as §1

Test [5] shares this target. The experiment in a line: Antagonist activity at histamine H1 receptor in guinea pig ileum assessed as inhibition of histamine-induced contractions at 1.0 mg/ml relative to control. The method in brief: as §1
The target is the same in test [6]. The experiment in a line: Antagonist activity at histamine H1 receptor in guinea pig ileum assessed as inhibition of histamine-induced contractions at 0.1 mg/ml relative to control. A digest of the protocol:
as §1

Test [7] deals with T1, Histamine H1 receptor. The test can be described thus: Antagonist activity at histamine H1 receptor in guinea pig ileum assessed as inhibition of histamine-induced contractions at 5 ug/ml. The method in brief: as §1
The target of test [8] is Histamine H1 receptor (Cavia porcellus) (UniProt P31389). The experiment in a line: Antagonist activity at histamine H1 receptor in guinea pig ileum assessed as inhibition of histamine-induced contractions at 5 ug/ml relative to control. The method in brief:
as §1

From ChEMBL document CHEMBL1144223, “Design, synthesis, and docking studies of novel benzopyrone derivatives as H(1)-antihistaminic agents” (Bioorg Med Chem, 2008) come the findings set out here.

Structures are written as SMILES. Counter-ions that a name gives are not always drawn.

Sequence of Histamine H1 receptor (Cavia porcellus) (P31389 whole entry): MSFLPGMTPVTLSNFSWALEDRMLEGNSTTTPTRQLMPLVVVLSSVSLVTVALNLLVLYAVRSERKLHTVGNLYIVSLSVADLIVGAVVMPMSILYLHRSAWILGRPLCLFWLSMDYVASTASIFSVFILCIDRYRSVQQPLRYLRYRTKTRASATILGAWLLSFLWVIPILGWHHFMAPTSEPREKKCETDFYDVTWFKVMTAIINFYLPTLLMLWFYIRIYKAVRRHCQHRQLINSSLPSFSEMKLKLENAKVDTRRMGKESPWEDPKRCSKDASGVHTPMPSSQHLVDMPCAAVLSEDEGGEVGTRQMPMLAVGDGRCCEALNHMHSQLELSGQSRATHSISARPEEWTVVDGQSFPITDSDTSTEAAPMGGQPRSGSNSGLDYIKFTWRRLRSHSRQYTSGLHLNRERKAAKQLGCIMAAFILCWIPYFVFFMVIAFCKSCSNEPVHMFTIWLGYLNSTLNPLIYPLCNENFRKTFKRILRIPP
T1 sequence (P31389 whole entry): as above

In general, EC50 refers to the concentration at which the effect is half-maximal. What is called Emax is the maximal effect, on the per cent scale that the assay sets. For `O=c1cc(-c2ccccc2)c2ccc(OCC(O)CN3CCNCC3)cc2o1` (centres undefined), the 50% effective concentration (EC50) at Histamine H1 receptor [1] is 16.6 nM; on Histamine H1 receptor [2], 22.6 nM; at Histamine H1 receptor [3], 15.2 nM. Besides, the Emax in test [4] came to 100%; in test [5], 53%; in test [6] it was 100%.
Take `COc1ccccc1N1CCN(CC(O)COc2ccc3c(-c4ccccc4)cc(=O)oc3c2)CC1` (centres undefined): the results for the EC50 at Histamine H1 receptor [1], at Histamine H1 receptor [2] and at Histamine H1 receptor [3] were 12.7 nM, 18.3 nM and 11.7 nM, respectively. For the same molecule, the values for the Emax in test [4], in test [5] and in test [6] were 96%, 52% and 100%, respectively.
Take `O=c1cc(-c2ccccc2)c2ccc(OCC(O)CN3CCCCC3)cc2o1` (centres undefined): the results for the EC50 at Histamine H1 receptor [1], at Histamine H1 receptor [2] and at Histamine H1 receptor [3] were 15.8 nM, 23.5 nM and 14.8 nM, respectively. Besides, the Emax in test [4] turned out to be 94%; in test [5], 60%; in test [6] it was 100%.
`CCN(CC)CC(O)COc1ccc2oc(=O)cc(C)c2c1` (centres undefined): the EC50 on Histamine H1 receptor [1] is 19.6 nM; at Histamine H1 receptor [2] it was 27.8 nM; at Histamine H1 receptor [3], 17 nM. The Emax in test [4] was determined as 96%; in test [5] it was 58%; in test [6], 100%.
For `Cc1cc(=O)oc2ccc(OCC(O)CN3CCN(C)CC3)cc12` (centres undefined), the EC50 was 18.1 nM at Histamine H1 receptor [1], 24.4 nM on Histamine H1 receptor [2] and 17.4 nM at Histamine H1 receptor [3]. Besides, the maximal response (Emax) was determined as 98% in test [4], 54% in test [5] and 100% in test [6].
Turning to `Cc1cc(=O)oc2ccc(OCC(O)CN3CCN(c4ccccc4)CC3)cc12` (centres undefined), the EC50 on Histamine H1 receptor [1] is 16 nM; on Histamine H1 receptor [2], 21.5 nM; on Histamine H1 receptor [3], 13.2 nM. For the same molecule, the Emax in test [4] was determined as 95%; in test [5] it was 60%; in test [6] it was 100%.
Consider `Cc1cc(=O)oc2ccc(OCC(O)CN3CCCCC3)cc12` (centres undefined), for which the values for the EC50 on Histamine H1 receptor [1], at Histamine H1 receptor [2] and on Histamine H1 receptor [3] were 20.5 nM, 26.2 nM and 17.3 nM, respectively. Besides, the Emax was found to be 98% in test [4], 55% in test [5] and 100% in test [6].
For `CN(C)CCC(c1ccccc1)c1ccccn1` (centres undefined) [PHENIRAMINE MALEATE], the EC50 on Histamine H1 receptor [7] is 19.1 nM. The Emax in test [8] came to 78%.
As for `CCN(CC)CC(O)COc1ccc2c(-c3ccccc3)cc(=O)oc2c1` (centres undefined), the EC50 at Histamine H1 receptor [1] was 17.4 nM; at Histamine H1 receptor [2] it was 24.2 nM; on Histamine H1 receptor [3] it was 16.1 nM. Further, the Emax in test [4] came out at 95%; in test [5], 60%; in test [6] it was 100%.
`COc1ccccc1N1CCN(CC(O)COc2ccc3oc(=O)cc(C)c3c2)CC1` (centres undefined): the EC50 on Histamine H1 receptor [1] was 14.6 nM; on Histamine H1 receptor [2] it was 20 nM; at Histamine H1 receptor [3], 13.7 nM. Also, the Emax came to 96% in test [4], 58% in test [5] and 100% in test [6].
As for `O=c1cc(-c2ccccc2)c2ccc(OCC(O)CN3CCOCC3)cc2o1` (centres undefined), the EC50 on Histamine H1 receptor [1] is 16.3 nM; on Histamine H1 receptor [2], 21.8 nM; on Histamine H1 receptor [3], 14.4 nM. For the same molecule, the results for the maximal effect (Emax) in test [4], in test [5] and in test [6] were 95%, 58% and 100%, respectively.
As to `CCCNCC(O)COc1ccc2c(-c3ccccc3)cc(=O)oc2c1` (centres undefined), the values for the EC50 on Histamine H1 receptor [1], at Histamine H1 receptor [2] and on Histamine H1 receptor [3] were 17.8 nM, 24.1 nM and 15.8 nM, respectively. Besides, the values for the Emax in test [4], in test [5] and in test [6] were 100%, 53% and 100%, respectively.
For `O=c1cc(-c2ccccc2)c2ccc(OCC(O)CN3CCN(c4ccccc4)CC3)cc2o1` (centres undefined), the EC50 on Histamine H1 receptor [1] was 13.8 nM; at Histamine H1 receptor [2], 18.2 nM; at Histamine H1 receptor [3] it was 11.8 nM. For the same molecule, the results for the Emax in test [4], in test [5] and in test [6] were 94%, 54% and 100%, respectively.
